# Results as given in ChEMBL document CHEMBL1144018, “SAR studies of capsazepinoid bronchodilators. Part 2: Chlorination and catechol replacement in the A-ring” (Bioorg Med Chem, 2008).
# Species: Homo sapiens
# Assay: Bronchorelaxing effect on LTD4-contracted small human lung airways assessed as remaining contraction at 10 uM after 1.5 hrs relative to control
# Type: functional
# Outline: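 Human small airways (0.5–1.5 mm diameter) from lung cancer patients, in vitro. Each preparation contracted with 10 nM LTD4 untreated, then again after 1.5 h exposure to 10 µM test compound. Value is the percent of the full LTD4 contraction that remains, given as arithmetic mean ± SEM with n in parentheses.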
row,Structure (SMILES),Activity
1,Oc1cc2c(c(Cl)c1O)CN(C(=S)NCCc1ccc(Cl)cc1)CCC2,63%
2,Oc1cc2c(c(Cl)c1O)CCCN(C(=S)NCCc1ccc(Cl)cc1)C2,64%
3,Nc1ccc2c(c1)CCN(C(=S)NCCc1ccc(Cl)cc1)C2,62%
4,Oc1c(O)c(Cl)c2c(c1Cl)CCN(C(=S)NCCc1ccc(Cl)cc1)CC2,29%
5,Oc1ccc2c(c1Cl)CN(C(=S)NCCc1ccc(Cl)cc1)CCC2,46%
6,Oc1cc2c(cc1Cl)CN(C(=S)NCCc1ccc(Cl)cc1)CC2,73%
7,S=C(NCCc1ccc(Cl)cc1)N1CCc2ccccc2C1,83%
8,CS(=O)(=O)Nc1ccc2c(c1)CN(C(=S)NCCc1ccc(Cl)cc1)CC2,72%
9,Oc1c(Cl)cc2c(c1Cl)CCN(C(=S)NCCc1ccc(Cl)cc1)C2,55%
10,Oc1c(Cl)cc2c(c1Cl)CCCN(C(=S)NCCc1ccc(Cl)cc1)C2,30%
11,CC1Cc2c(Cl)c(O)c(O)c(Cl)c2CN1C(=S)NCCc1ccc(Cl)cc1 (stereo unspecified),31%
12,O=C(O)c1cc2c(cc1C(=O)O)CN(C(=S)NCCc1ccc(Cl)cc1)CC2,99%
13,Oc1cc2c(c(Cl)c1O)CN(C(=S)NCCc1ccc(Cl)cc1)CC2,49%
14,Oc1c(O)c(Cl)c2c(c1Cl)CCCN(C(=S)NCCc1ccc(Cl)cc1)C2,38%
15,Oc1c(Cl)cc2c(c1Cl)CN(C(=S)NCCc1ccc(Cl)cc1)CC2,57%
16,Oc1cc2c(cc1Cl)CCN(C(=S)NCCc1ccc(Cl)cc1)C2,69%

row,Structure (SMILES),Activity
1,Oc1ccc2c(c1Cl)CCN(C(=S)NCCc1ccc(Cl)cc1)C2,69%
2,Nc1ccc2c(c1)CN(C(=S)NCCc1ccc(Cl)cc1)CC2,79%
3,Oc1c(O)c(Cl)c2c(c1Cl)CCN(C(=S)NCCc1ccc(Cl)cc1)C2,14%
4,Oc1c(O)c(Cl)c2c(c1Cl)CN(C(=S)NCCc1ccc(Cl)cc1)C2,31%
5,COC(=O)c1cc2c(cc1C(=O)OC)CN(C(=S)NCCc1ccc(Cl)cc1)CC2,87%
6,Oc1c(O)c(Cl)c2c(c1Cl)CCN(C(=S)NCCc1ccc(Cl)cc1)C2Cc1ccccc1 (stereo unspecified),84%
7,Oc1cc2c(c(Cl)c1O)CN(C(=S)NCCc1ccc(Cl)cc1)C2,65%
8,Oc1cc2c(c(Cl)c1O)CCN(C(=S)NCCc1ccc(Cl)cc1)C2,40%
9,N#Cc1cc2c(cc1C#N)CN(C(=S)NCCc1ccc(Cl)cc1)CC2,84%
10,CS(=O)(=O)Nc1ccc2c(c1)CCN(C(=S)NCCc1ccc(Cl)cc1)C2,75%
11,Oc1cc2c(cc1Cl)CN(C(=S)NCCc1ccc(Cl)cc1)CCC2,49%
12,Oc1ccc2c(c1Cl)CCCN(C(=S)NCCc1ccc(Cl)cc1)C2,67%
13,CC1c2c(Cl)c(O)c(O)c(Cl)c2CCN1C(=S)NCCc1ccc(Cl)cc1 (stereo unspecified),48%
14,Oc1ccc2c(c1Cl)CN(C(=S)NCCc1ccc(Cl)cc1)CC2,47%
15,Oc1cc2c(cc1Cl)CCCN(C(=S)NCCc1ccc(Cl)cc1)C2,56%
